Assays:
Format in all cases: functional
HL-60 = assay: Cytotoxicity against human HL60 cells after 48 hrs; settings: HL-60, 48 h
MOLT-4 = assay: Cytotoxicity against human MOLT4 cells after 48 hrs; settings: MOLT-4, 48 h
SR = assay: Cytotoxicity against human SR cells after 48 hrs
Method in brief: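 Dose-dependent growth inhibition was assessed at the National Cancer Institute against its cancer cell line panel as a follow-up to the 10 micromolar single-dose screen.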

CCRF-CEM = assay: Cytotoxicity against human CCRF-CEM cells assessed as cell growth at 10 uM after 48 hrs relative to control; settings: read-out: Activity
Method in brief: (§1)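 Run at the National Cancer Institute as a single-dose screen across its 60-cell-line cancer panel. Compound was tested at 10 micromolar, and growth was expressed as a percentage of negative-control cultures.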

HL-60(TB) = assay: Cytotoxicity against human HL-60(TB) cells assessed as cell growth at 10 uM after 48 hrs relative to control; settings: HL-60, 48 h, read-out: Activity
Method in brief: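 Run at the NCI as a single-dose screen: each compound at 10 micromolar across the 60-cancer-cell-line panel. Growth of each cell line in compound-containing media was expressed relative to negative-control cultures.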

RPMI-8226 = assay: Cytotoxicity against human RPMI8226 cells assessed as cell growth at 10 uM after 48 hrs relative to control; settings: RPMI-8226, 48 h, read-out: Activity; method in brief: as §1
A549 = assay: Cytotoxicity against human A549 cells assessed as cell growth at 10 uM after 48 hrs relative to control; settings: A549, 48 h, read-out: Activity; method in brief: as §1
HOP-62 = assay: Cytotoxicity against human HOP62 cells assessed as cell growth at 10 uM after 48 hrs relative to control; settings: HOP-62, 48 h, read-out: Activity; method in brief: as §1
HOP-92 = assay: Cytotoxicity against human HOP92 cells assessed as cell growth at 10 uM after 48 hrs relative to control; settings: HOP-92, 48 h, read-out: Activity; method in brief: as §1
NCI-H226 = assay: Cytotoxicity against human NCI-H226 cells assessed as cell growth at 10 uM after 48 hrs relative to control; settings: NCI-H226, 48 h, read-out: Activity; method in brief: as §1
NCI-H460 = assay: Cytotoxicity against human NCI-H460 cells assessed as cell growth at 10 uM after 48 hrs relative to control; settings: NCI-H460, 48 h, read-out: Activity; method in brief: as §1
HT-29 = assay: Cytotoxicity against human HT-29 cells assessed as cell growth at 10 uM after 48 hrs relative to control; settings: HT-29, 48 h, read-out: Activity; method in brief: as §1
SW-620 = assay: Cytotoxicity against human SW620 cells assessed as cell growth at 10 uM after 48 hrs relative to control; settings: SW-620, 48 h, read-out: Activity
Method in brief: (§2)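 Submitted to the National Cancer Institute for a single-dose screen at 10 micromolar against 60 cancer cell lines. Growth is expressed relative to negative-control cultures.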

SF-268 = assay: Cytotoxicity against human SF268 cells assessed as cell growth at 10 uM after 48 hrs relative to control; settings: SF-268, 48 h, read-out: Activity; method in brief: as §1
SF-539 = assay: Cytotoxicity against human SF539 cells assessed as cell growth at 10 uM after 48 hrs relative to control; settings: SF-539, 48 h, read-out: Activity; method in brief: as §1
LOX IMVI = assay: Cytotoxicity against human LOXIMVI cells assessed as cell growth at 10 uM after 48 hrs relative to control; settings: read-out: Activity; method in brief: as §1
M14 = assay: Cytotoxicity against human M14 cells assessed as cell growth at 10 uM after 48 hrs relative to control; settings: M14, 48 h, read-out: Activity; method in brief: as §1
MDA-MB-435 = assay: Cytotoxicity against human MDA-MB-435 cells assessed as cell growth at 10 uM after 48 hrs relative to control; settings: MDA-MB-435, 48 h, read-out: Activity; method in brief: as §1
SK-MEL-28 = assay: Cytotoxicity against human SK-MEL-28 cells assessed as cell growth at 10 uM after 48 hrs relative to control; settings: SK-MEL-28, 48 h, read-out: Activity; method in brief: as §1
UACC-62 = assay: Cytotoxicity against human UACC62 cells assessed as cell growth at 10 uM after 48 hrs relative to control; settings: UACC-62, 48 h, read-out: Activity; method in brief: as §2
OVCAR-4 = assay: Cytotoxicity against human OVCAR4 cells assessed as cell growth at 10 uM after 48 hrs relative to control; settings: OVCAR-4, 48 h, read-out: Activity; method in brief: as §1
OVCAR-5 = assay: Cytotoxicity against human OVCAR5 cells assessed as cell growth at 10 uM after 48 hrs relative to control; settings: OVCAR-5, 48 h, read-out: Activity; method in brief: as §1
NCI/ADR-RES = assay: Cytotoxicity against human NCI/ADR-RES cells assessed as cell growth at 10 uM after 48 hrs relative to control; settings: read-out: Activity; method in brief: as §1
SK-OV-3 = assay: Cytotoxicity against human SKOV3 cells assessed as cell growth at 10 uM after 48 hrs relative to control; settings: SK-OV-3, 48 h, read-out: Activity; method in brief: as §1
786-0 = assay: Cytotoxicity against human 786-0 cells assessed as cell growth at 10 uM after 48 hrs relative to control; settings: 786-0, 48 h, read-out: Activity; method in brief: as §1
ACHN = assay: Cytotoxicity against human ACHN cells assessed as cell growth at 10 uM after 48 hrs relative to control; settings: read-out: Activity; method in brief: as §1
CAKI-1 = assay: Cytotoxicity against human Caki1 cells assessed as cell growth at 10 uM after 48 hrs relative to control; settings: CAKI-1, 48 h, read-out: Activity; method in brief: as §1
SN12C = assay: Cytotoxicity against human SN12C cells assessed as cell growth at 10 uM after 48 hrs relative to control; settings: read-out: Activity; method in brief: as §2
UO-31 = assay: Cytotoxicity against human UO31 cells assessed as cell growth at 10 uM after 48 hrs relative to control; settings: UO-31, 48 h, read-out: Activity; method in brief: as §2
PC-3 = assay: Cytotoxicity against human PC3 cells assessed as cell growth at 10 uM after 48 hrs relative to control; settings: PC-3, 48 h, read-out: Activity; method in brief: as §1
DU-145 = assay: Cytotoxicity against human DU145 cells assessed as cell growth at 10 uM after 48 hrs relative to control; settings: DU-145, 48 h, read-out: Activity; method in brief: as §1
MCF7 = assay: Cytotoxicity against human MCF7 cells assessed as cell growth at 10 uM after 48 hrs relative to control; settings: MCF7, 48 h, read-out: Activity; method in brief: as §1
MDA-MB-231 = assay: Cytotoxicity against human MDA-MB-231 cells assessed as cell growth at 10 uM after 48 hrs relative to control; settings: MDA-MB-231, 48 h, read-out: Activity; method in brief: as §1
[1] = Cytotoxicity against human Hs578T cells assessed as cell growth at 10 uM after 48 hrs relative to control; settings: Hs-578T, read-out: Activity; method in brief: as §1
BT-549 = assay: Cytotoxicity against human BT549 cells assessed as cell growth at 10 uM after 48 hrs relative to control; settings: BT-549, 48 h, read-out: Activity; method in brief: as §1
T47D = assay: Cytotoxicity against human T47D cells assessed as cell growth at 10 uM after 48 hrs relative to control; settings: read-out: Activity; method in brief: as §2
NCI-H522 = assay: Cytotoxicity against human NCI-H522 cells assessed as cell growth at 10 uM after 48 hrs relative to control; settings: NCI-H522, 48 h, read-out: Activity; method in brief: as §1

Compound | GI50 (HL-60) [µM] | GI50 (MOLT-4) [µM] | GI50 (SR) [µM] | growth at 10 µM (CCRF-CEM) [%] | growth at 10 µM (HL-60(TB)) [%] | growth at 10 µM (RPMI-8226) [%] | growth at 10 µM (A549) [%] | growth at 10 µM (HOP-62) [%] | growth at 10 µM (HOP-92) [%] | growth at 10 µM (NCI-H226) [%] | growth at 10 µM (NCI-H460) [%] | growth at 10 µM (HT-29) [%] | growth at 10 µM (SW-620) [%] | growth at 10 µM (SF-268) [%] | growth at 10 µM (SF-539) [%] | growth at 10 µM (LOX IMVI) [%] | growth at 10 µM (M14) [%] | growth at 10 µM (MDA-MB-435) [%] | growth at 10 µM (SK-MEL-28) [%] | growth at 10 µM (UACC-62) [%] | also measured
COC(=O)[C@@H](NC(=O)N[C@@H](Cc1ccccc1)C(=O)N[C@H]1CCCCNC(=O)/C=C/[C@H](Cc2c[nH]c3ccccc23)NC1=O)C(C)C | 1.29 | 0.599 | 0.453 | 58.2 | 55.3 | 21.2 | 95.5 | 113 | 91.3 | 65.7 | 99.1 | 29.7 | 87.7 | 78.8 | 17.5 | 64.7 | 101 | 1.21 | 62.7 | 79.3 | growth at 10 µM (OVCAR-4): 102%; growth at 10 µM (OVCAR-5): 113%; growth at 10 µM (NCI/ADR-RES): 99.1%; growth at 10 µM (SK-OV-3): 95.4%; growth at 10 µM (786-0): 99.7%; growth at 10 µM (ACHN): 101%; growth at 10 µM (CAKI-1): 106%; growth at 10 µM (SN12C): 80.1%; growth at 10 µM (UO-31): 84%; growth at 10 µM (PC-3): 103%; growth at 10 µM (DU-145): 95.1%; growth at 10 µM (MCF7): 40.3%; growth at 10 µM (MDA-MB-231): 79.1%; growth at 10 µM [1]: 58.2%; growth at 10 µM (BT-549): 26.6%; growth at 10 µM (T47D): 34.4%; growth at 10 µM (NCI-H522): -0.14%
COC(=O)[C@@H](NC(=O)N[C@@H](Cc1ccccc1)C(=O)N[C@H]1CCCCNC(=O)/C=C/[C@H](Cc2ccccc2)NC1=O)C(C)C | 4.34 | 3.32 | 2.78 | 9.59 | 20.9 | 7.17 | 68.6 | 51.6 | 15.7 | -44.2 | 35.6 | 14.5 | 23.1 | 10.1 | -22.2 | -4.92 | 53.9 | -69.1 | 33.3 | 9.78 | growth at 10 µM (OVCAR-4): 53.3%; growth at 10 µM (OVCAR-5): 87%; growth at 10 µM (NCI/ADR-RES): 98.8%; growth at 10 µM (SK-OV-3): 61.1%; growth at 10 µM (786-0): 71.8%; growth at 10 µM (ACHN): 91.4%; growth at 10 µM (CAKI-1): 106%; growth at 10 µM (SN12C): 29.5%; growth at 10 µM (UO-31): 89.6%; growth at 10 µM (PC-3): 73.2%; growth at 10 µM (DU-145): 46.1%; growth at 10 µM (MCF7): 37.4%; growth at 10 µM (MDA-MB-231): 23.2%; growth at 10 µM [1]: 24.9%; growth at 10 µM (BT-549): 3.25%; growth at 10 µM (T47D): 8.25%; growth at 10 µM (NCI-H522): -37%

Source: ChEMBL document CHEMBL3612027, “Substrate-guided optimization of the syringolins yields potent proteasome inhibitors with activity against leukemia cell lines” (Bioorg Med Chem, 2015)
